In PMC9444296 (Investigative Radiology, 2022):
Where two headings read alike, the source gives them in different places. Where no end group is shown, it is not given here.

What was measured:
[1] = Hepatocyte metabolic stability, negative and positive controls; type: in vitro ADME; settings: hepatocyte incubation
[2] = cited from earlier work
[3] = system: LNCaP human prostate tumors; assay: Contrast-enhanced MRI of LNCaP prostate tumor xenografts in rats; type: in vivo, rat; settings: 0.1 mmol/kg IV, 3 T, n = 3
How it was run: (§1)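 Male rats carried subcutaneous flank xenografts of 4 × 10⁶ PC3 or 8 × 10⁶ LNCaP cells in Matrigel-PBS (1:1) and were imaged once tumours exceeded 100 mm³. Scans used 1 mm slices, 2 averages and a 128 × 128 matrix. The same tumour-bearing rats were reused across agents and doses, with a clinical Gd agent at 0.1 mmol Gd/kg as comparator.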

[4] = system: PC3 human prostate cancer xenografts; assay: Contrast-enhanced MRI of PC3 prostate tumor xenografts in rats; type: in vivo, rat; settings: PC3 tumors in rats, 0.1 mmol/kg IV, 3 T, n = 6
How it was run: as §1

[5] = target: CYP2C8 (Homo sapiens, UniProt P10632); assay: CYP2C8 inhibition in human liver microsomes; type: in vitro ADME; settings: CYP2C8, positive control selective inhibitor
[6] = system: CYP1A2; settings: positive control 50 μM, CYP1A2, human primary hepatocytes
[7] = system: CYP2B6; settings: positive control 1000 μM, CYP2B6, human primary hepatocytes
[8] = target: CYP2D6 (Homo sapiens, UniProt P10635); assay: CYP2D6 inhibition in human liver microsomes; type: in vitro ADME; settings: CYP2D6, positive control selective inhibitor, human liver microsomes
[9] = target: CYP2C9 (Homo sapiens, UniProt P11712); assay: CYP2C9 inhibition in human liver microsomes; settings: CYP2C9, positive control selective inhibitor, human liver microsomes
[10] = Metabolic pathway study in human liver microsomes; type: in vitro ADME; settings: 120 minutes
[11] = target: CYP2B6 (Homo sapiens, UniProt P20813); settings: CYP2B6, positive control selective inhibitor, human liver microsomes
[12] = target: EDB protein fragment (Homo sapiens, UniProt P02751); settings: cited from earlier work
EDB protein fragment, sequence (P02751 1271-1359 limits assumed): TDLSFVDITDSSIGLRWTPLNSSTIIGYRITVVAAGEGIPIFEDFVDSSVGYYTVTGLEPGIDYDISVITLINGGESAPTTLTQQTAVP

CYP2C8, sequence (P10632 whole entry): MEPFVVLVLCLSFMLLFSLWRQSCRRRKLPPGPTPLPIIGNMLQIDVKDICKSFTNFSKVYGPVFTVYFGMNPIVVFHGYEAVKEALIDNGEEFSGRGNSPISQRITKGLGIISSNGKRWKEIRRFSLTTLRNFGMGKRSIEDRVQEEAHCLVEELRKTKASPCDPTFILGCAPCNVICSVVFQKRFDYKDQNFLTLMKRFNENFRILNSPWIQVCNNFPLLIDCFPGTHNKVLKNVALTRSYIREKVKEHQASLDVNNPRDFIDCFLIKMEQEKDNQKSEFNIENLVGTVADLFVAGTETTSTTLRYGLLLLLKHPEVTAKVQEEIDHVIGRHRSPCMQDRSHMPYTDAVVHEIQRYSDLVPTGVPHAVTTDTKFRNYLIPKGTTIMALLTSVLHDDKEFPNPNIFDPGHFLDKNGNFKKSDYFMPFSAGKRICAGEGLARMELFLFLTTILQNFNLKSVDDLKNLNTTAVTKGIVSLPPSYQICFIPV
CYP2C9, sequence (P11712 whole entry): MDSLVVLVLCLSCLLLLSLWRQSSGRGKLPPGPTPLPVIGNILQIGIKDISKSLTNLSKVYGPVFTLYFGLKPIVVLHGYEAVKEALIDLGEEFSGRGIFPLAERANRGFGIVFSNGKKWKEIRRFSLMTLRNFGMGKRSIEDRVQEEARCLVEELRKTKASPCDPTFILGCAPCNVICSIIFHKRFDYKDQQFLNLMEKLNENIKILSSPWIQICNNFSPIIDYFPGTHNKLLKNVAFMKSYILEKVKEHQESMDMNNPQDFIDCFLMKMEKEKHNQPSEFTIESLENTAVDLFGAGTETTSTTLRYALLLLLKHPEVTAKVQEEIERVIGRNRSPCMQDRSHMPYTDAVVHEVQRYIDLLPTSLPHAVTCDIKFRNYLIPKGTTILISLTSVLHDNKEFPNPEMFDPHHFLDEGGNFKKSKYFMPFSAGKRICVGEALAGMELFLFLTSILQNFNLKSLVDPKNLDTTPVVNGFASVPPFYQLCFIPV
CYP2B6 (Homo sapiens, UniProt P20813), sequence (P20813 whole entry, the tested form may be a part): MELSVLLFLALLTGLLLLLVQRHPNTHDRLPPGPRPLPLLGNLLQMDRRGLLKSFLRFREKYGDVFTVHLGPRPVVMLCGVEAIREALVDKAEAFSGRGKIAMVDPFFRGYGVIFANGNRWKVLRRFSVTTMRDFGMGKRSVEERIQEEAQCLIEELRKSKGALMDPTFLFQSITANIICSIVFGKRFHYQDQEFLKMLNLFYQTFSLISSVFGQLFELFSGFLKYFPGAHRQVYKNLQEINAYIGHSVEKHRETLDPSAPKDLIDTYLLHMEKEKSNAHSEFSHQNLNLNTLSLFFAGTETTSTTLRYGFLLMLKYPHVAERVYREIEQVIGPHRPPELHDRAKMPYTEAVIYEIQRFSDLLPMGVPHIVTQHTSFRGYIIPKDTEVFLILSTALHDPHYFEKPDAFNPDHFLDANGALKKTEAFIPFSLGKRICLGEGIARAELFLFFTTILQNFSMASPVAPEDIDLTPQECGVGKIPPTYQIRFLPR
CYP2D6, sequence (P10635 whole entry): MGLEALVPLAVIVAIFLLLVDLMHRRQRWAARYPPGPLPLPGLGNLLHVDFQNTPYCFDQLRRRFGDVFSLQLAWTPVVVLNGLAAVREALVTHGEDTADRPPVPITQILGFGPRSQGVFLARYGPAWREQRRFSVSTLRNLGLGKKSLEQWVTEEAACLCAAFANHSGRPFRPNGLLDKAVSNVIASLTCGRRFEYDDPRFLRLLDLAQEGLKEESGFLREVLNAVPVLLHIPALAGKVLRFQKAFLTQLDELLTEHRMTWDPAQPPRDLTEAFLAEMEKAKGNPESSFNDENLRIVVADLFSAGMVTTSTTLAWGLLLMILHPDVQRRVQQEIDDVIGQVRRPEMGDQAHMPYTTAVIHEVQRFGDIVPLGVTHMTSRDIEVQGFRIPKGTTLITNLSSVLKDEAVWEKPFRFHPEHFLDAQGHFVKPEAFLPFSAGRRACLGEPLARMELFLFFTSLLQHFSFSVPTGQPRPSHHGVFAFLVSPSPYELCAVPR

O=c1ccc2ccc(O)cc2o1 [7-hydroxycoumarin]
remaining substrate in the positive control [1]: 18.8%

CC(O)CN1CCN(CC(=O)[O-])CCN(CC(=O)[O-])CCN(CC(=O)[O-])CC1.[Gd+3] (centres unmarked) [Gadoteridol, gadoteridol]
r1 Relaxivity ([2]; 1.4 T, H2O): 3.2 (H2O) mM^−1 s^−1
r1 Relaxivity ([2]; 1.5 T, H2O): 2.9 (H2O) mM^−1 s^−1
r1 Relaxivity ([2]; 1.5 T, plasma): 4.1 mM⁻¹ s⁻¹
r1 Relaxivity ([2]; 3.0 T, H2O): 2.8 (H2O) mM^−1 s^−1
r1 Relaxivity ([2]; 3.0 T, plasma): 3.7 mM⁻¹ s⁻¹
CNR [3]: 1.79 ± 0.74
CNR ([4]; 10 minutes postinjection): 1.32 ± 0.58
CNR ([4]; 30 minutes postinjection): 1.714 ± 0.69

CC(C)(O)c1ccccc1CC[C@@H](SCC1(CC(=O)O)CC1)c1cccc(/C=C/c2ccc3ccc(Cl)cc3n2)c1 [montelukast, reference compound]
enzyme activity decreased by [5]: 80.0%

COc1ccc2[nH]c([S+]([O-])Cc3ncc(C)c(OC)c3C)nc2c1 (centres unmarked) [omeprazole, reference compound]
increase of enzyme activity vs vehicle control [6]: about 40 fold
increase of mRNA expression vs vehicle control [6]: about 62 fold

CCC1(c2ccccc2)C(=O)NC(=O)NC1=O [phenobarbital, reference compound]
increase of enzyme activity vs vehicle control [7]: ~12 fold
increase of mRNA expression vs vehicle control [7]: ~14 fold

C=C[C@H]1C[N@@]2CC[C@H]1C[C@@H]2[C@@H](O)c1ccnc2ccc(OC)cc12 [quinidine, reference compound]
enzyme activity decreased by [8]: 91.2%

Nc1ccc(S(=O)(=O)Nc2ccnn2-c2ccccc2)cc1 [sulfaphenazole, reference compound]
enzyme activity decreased by [9]: 87.4%

C[C@]12CC[C@H]3[C@@H](CCC4=CC(=O)CC[C@@]43C)[C@@H]1CC[C@@H]2O [testosterone, reference compound]
remaining substrate in the positive control [1]: 9.29%
remaining testosterone (systematic control) [10]: 11.4%

S=P(N1CC1)(N1CC1)N1CC1 [thiotepa, reference compound]
enzyme activity decreased by [11]: 89.2%

TVRTSAD [ZD2]
binding affinity to the EDB fragment [12]: moderate binding affinity
